Experimental data as given in ChEMBL document CHEMBL2176871, “Development of ligands at γ-aminobutyrric acid type A (GABAA) receptor subtype as new agents for pain relief” (Bioorg Med Chem, 2011).
Active and inactive are the calls of the source.

Key:
[1] = Displacement of [3H]Ro151788 from GABA(A)/BzR in bovine cerebral cortex membrane; assay type: cell membranes, Bos taurus
Outline: (§1)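 Bovine cerebral cortex membranes in 50 mM Tris-citrate pH 7.4; [3H]flumazenil displacement. Compounds first tested at a fixed 10 µM; Ki determined only when inhibition exceeded 80%, using at least six concentrations. Five experiments run in triplicate; IC50 obtained by iterative curve fitting and converted to Ki with the Cheng–Prusoff equation.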

Bos taurus = species: Bos taurus; assay: Displacement of [3H]Ro151788 from GABA(A)/BzR in bovine cerebral cortex membrane at 10 uM; assay type: cell membranes; outline: as §1
Rattus norvegicus [2] = assay: Antinociceptive activity in Sprague-Dawley rat mononeuropathy pain model assessed as increase in injured paw pressure at 30 mg/kg, po after 45 mins by paw pressure test relative to non-treated control; assay type: functional
Outline: (§2)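 Chronic constriction injury: loose ligatures placed on the common sciatic nerve under chloral hydrate; contralateral sham dissection. Tested 14 days after surgery. Paw pressure applied at 32 g/s; threshold taken as the force causing the first struggle; cut-off 250 g; pretest outliers (<40 g or >75 g) excluded. Oral dosing in 10 ml/kg; read at 15, 30 and 45 min; compared with a CMC-treated group.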

Rattus norvegicus [3] = assay: Toxicity in Sprague-Dawley rat mononeuropathy pain model assessed as effect on contralateral paw pressure at 30 mg/kg, po after 15 mins by paw pressure test; assay type: organism-based; set-up: dose 30 mg/kg, route oral; conditions: in vivo, 0.25 h
Outline: (§3)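 Same sciatic-ligation rat model, 14 days after surgery. Threshold measured on the non-operated contralateral hind paw by analgesimeter at 32 g/s; first-struggle endpoint; 250 g cut-off; pretest rats outside 40–75 g rejected. Compound given po in 10 ml/kg; readings at 15, 30 and 45 min.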

Rattus norvegicus [4] = assay: Toxicity in Sprague-Dawley rat mononeuropathy pain model assessed as effect on contralateral paw pressure at 30 mg/kg, po after 45 mins by paw pressure test; assay type: organism-based; set-up: dose 30 mg/kg, route oral; conditions: in vivo, 0.75 h; outline: as §3
Rattus norvegicus [5] = assay: Toxicity in Sprague-Dawley rat mononeuropathy pain model assessed as effect on contralateral paw pressure at 30 mg/kg, po after 30 mins by paw pressure test; assay type: organism-based; set-up: dose 30 mg/kg, route oral; conditions: in vivo, 0.5 h; outline: as §3
Rattus norvegicus [6] = assay: Antinociceptive activity in Sprague-Dawley rat mononeuropathy pain model assessed as increase in injured paw pressure at 30 mg/kg, po after 30 mins by paw pressure test relative to non-treated control; assay type: functional; outline: as §2
Rattus norvegicus [7] = assay: Antinociceptive activity in Sprague-Dawley rat mononeuropathy pain model assessed as increase in injured paw pressure at 30 mg/kg, po after 15 mins by paw pressure test relative to non-treated control; assay type: functional; outline: as §2
Mus musculus [8] = assay: Antihyperalgesic activity against streptozotocin-induced hyperalgesia in Swiss albino mouse […] assessed as licking latency time at 30 mg/kg, po after 60 mins by hot plate test (reference value: 8.8 +/- 0.7 secs); assay type: functional
Mus musculus [9] = assay: Anxiolytic-like activity in Swiss albino mouse at 30 mg/kg, po after 30 mins by light/dark box test; assay type: functional, organism-based; set-up: dose 30 mg/kg
Outline: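 Male Swiss mice tested in a two-compartment light/dark box. Transfers between compartments and time spent in the lit side recorded. Compound given po 30 min before testing, in 10 ml/kg; flumazenil given i.p. for antagonism; 8 mice per group.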

Mus musculus [10] = assay: Antihyperalgesic activity against streptozotocin-induced hyperalgesia in Swiss albino mouse […] assessed as licking latency time at 30 mg/kg, po after 45 mins by hot plate test (reference value: 8.8 +/- 0.7 secs); assay type: functional
Mus musculus [11] = assay: Antihyperalgesic activity Swiss albino mouse […] assessed as licking latency time at 30 mg/kg, po after 45 mins by hot plate test (reference value: 16.6 +/- 0.8 secs); assay type: functional
Outline: (§4)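 Hot plate at 52.5 ± 0.1 °C in non-diabetic male Swiss mice. Latency to licking of fore or hind paws was timed before dosing and every 15 min up to 60 min after oral dosing. Mice with pretest latencies below 12 s or above 18 s were excluded. Cut-off was 45 s.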

Mus musculus [12] = assay: Antihyperalgesic activity Swiss albino mouse […] assessed as licking latency time at 30 mg/kg, po after 30 mins by hot plate test (reference value: 16.6 +/- 0.8 secs); assay type: functional; outline: as §4
Mus musculus [13] = assay: Antihyperalgesic activity against streptozotocin-induced hyperalgesia in Swiss albino mouse […] assessed as licking latency time at 30 mg/kg, po after 15 mins by hot plate test (reference value: 8.8 +/- 0.7 secs); assay type: functional
Mus musculus [14] = assay: Antihyperalgesic activity Swiss albino mouse […] assessed as licking latency time at 30 mg/kg, po after 60 mins by hot plate test (reference value: 16.6 +/- 0.8 secs); assay type: functional; outline: as §4
Mus musculus [15] = assay: Antihyperalgesic activity Swiss albino mouse […] assessed as licking latency time at 30 mg/kg, po after 15 mins by hot plate test (reference value: 16.6 +/- 0.8 secs); assay type: functional; outline: as §4
Mus musculus [16] = assay: Anticonvulsant activity in Swiss albino mouse […] assessed as protection against intraperitoneally administered pentylenetetrazol-induced seizures at 10 mg/kg, po after 30 mins; assay type: functional
Outline: (§5)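 Male Swiss albino mice. Compounds given po and PTZ 90 mg/kg injected 30 min later; PTZ was dissolved in 0.9% NaCl saline. Clonic generalized convulsions were recorded over 30 min. Each value is the mean of 10 mice. The methods give the PTZ route as s.c. and the table footnote gives it as ip.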

Mus musculus [17] = assay: Analgesic activity in Swiss albino mouse abdominal constriction model assessed as decrease in number of acetic acid-induced writhing at 30 to 60 mg/kg, po after 30 mins; assay type: functional, organism-based; conditions: Abdomen
Outline: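 Male Swiss albino mice (23–30 g). Compounds given po in 1% CMC vehicle 30 min before the test. Acetic acid 0.6% injected i.p. at 10 ml/kg. Stretching movements were counted for 10 min, starting 5 min after the acetic acid injection. 8–15 mice per group.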

Mus musculus [18] = assay: Antihyperalgesic activity against streptozotocin-induced hyperalgesia in Swiss albino mouse […] assessed as licking latency time at 30 mg/kg, po after 30 mins by hot plate test (reference value: 8.8 +/- 0.7 secs); assay type: functional
Mus musculus [19] = assay: Anxiolytic activity in ip dosed Swiss albino mouse pain model after 30 mins by light/dark box test in presence of flumazenil; assay type: functional, organism-based
Outline: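 Light/dark box test in male Swiss albino mice, with drug given 30 min before testing and flumazenil 100 mg/kg i.p. co-administered before the test. Read-outs were transfers between compartments and time in the lit side. Results are means ± SEM of 8 mice.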

Mus musculus [20] = assay: Anxiolytic activity in ip dosed Swiss albino mouse pain model after 30 mins by light/dark box test; assay type: functional, organism-based
Outline: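 Male Swiss albino mice were tested in a light/dark box 30 min after dosing. Read-outs were transfers between compartments and time spent in the illuminated side. Dose volume was 10 ml/kg. Results are means ± SEM of 8 mice.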

Rattus norvegicus [21] = assay: Antinociceptive activity in Sprague-Dawley rat mononeuropathy pain model assessed as increase in injured paw pressure at 10 mg/kg, po after 30 mins by paw pressure test relative to non-treated control; assay type: functional; outline: as §2
Rattus norvegicus [22] = assay: Antinociceptive activity in Sprague-Dawley rat mononeuropathy pain model assessed as increase in injured paw pressure at 10 mg/kg, po after 15 mins by paw pressure test relative to non-treated control; assay type: functional; outline: as §2
Mus musculus [23] = assay: Antihyperalgesic activity against streptozotocin-induced hyperalgesia in Swiss albino mouse […] assessed as licking latency time at 30 mg/kg, po after 45 mins by hot plate test (reference value: 9.3 +/- 0.7 secs); assay type: functional
Mus musculus [24] = assay: Antihyperalgesic activity against streptozotocin-induced hyperalgesia in Swiss albino mouse […] assessed as licking latency time at 30 mg/kg, po after 30 mins by hot plate test (reference value: 9.3 +/- 0.7 secs); assay type: functional
Mus musculus [25] = assay: Antihyperalgesic activity Swiss albino mouse […] assessed as licking latency time at 30 mg/kg, po after 45 mins by hot plate test (reference value: 16.9 +/- 0.8 secs); assay type: functional; outline: as §4
Mus musculus [26] = assay: Anticonvulsant activity in Swiss albino mouse […] assessed as protection against intraperitoneally administered pentylenetetrazol-induced seizures at 30 mg/kg, po after 30 mins; assay type: functional; outline: as §5
Mus musculus [27] = assay: Antihyperalgesic activity against streptozotocin-induced hyperalgesia in Swiss albino mouse […] assessed as licking latency time at 30 mg/kg, po after 15 mins by hot plate test (reference value: 9.3 +/- 0.7 secs); assay type: functional
Rattus norvegicus [28] = assay: Antinociceptive activity in Sprague-Dawley rat mononeuropathy pain model assessed as increase in injured paw pressure at 10 mg/kg, po after 45 mins by paw pressure test relative to non-treated control; assay type: functional; outline: as §2
Mus musculus [29] = assay: Antihyperalgesic activity Swiss albino mouse […] assessed as licking latency time at 30 mg/kg, po after 15 mins by hot plate test (reference value: 16.9 +/- 0.8 secs); assay type: functional; outline: as §4
Mus musculus [30] = assay: Antihyperalgesic activity against streptozotocin-induced hyperalgesia in Swiss albino mouse […] assessed as licking latency time at 30 mg/kg, po after 60 mins by hot plate test (reference value: 9.3 +/- 0.7 secs); assay type: functional
Mus musculus [31] = assay: Antihyperalgesic activity Swiss albino mouse […] assessed as licking latency time at 30 mg/kg, po after 60 mins by hot plate test (reference value: 16.9 +/- 0.8 secs); assay type: functional; outline: as §4
Rattus norvegicus [32] = assay: Toxicity in Sprague-Dawley rat mononeuropathy pain model assessed as effect on contralateral paw pressure at 10 mg/kg, po after 45 mins by paw pressure test; assay type: organism-based; set-up: dose 10 mg/kg, route oral; conditions: in vivo, 0.75 h; outline: as §3
Mus musculus [33] = assay: Antihyperalgesic activity Swiss albino mouse […] assessed as licking latency time at 30 mg/kg, po after 30 mins by hot plate test (reference value: 16.9 +/- 0.8 secs); assay type: functional; outline: as §4
Rattus norvegicus [34] = assay: Toxicity in Sprague-Dawley rat mononeuropathy pain model assessed as effect on contralateral paw pressure at 10 mg/kg, po after 15 mins by paw pressure test; assay type: organism-based; set-up: dose 10 mg/kg, route oral; conditions: in vivo, 0.25 h; outline: as §3
Rattus norvegicus [35] = assay: Toxicity in Sprague-Dawley rat mononeuropathy pain model assessed as effect on contralateral paw pressure at 10 mg/kg, po after 30 mins by paw pressure test; assay type: organism-based; set-up: dose 10 mg/kg, route oral; conditions: in vivo, 0.5 h; outline: as §3

SMILES | Ki [1] | inhibition (Bos taurus) | Activity (Rattus norvegicus [2]) | Activity (Rattus norvegicus [3]) | Activity (Rattus norvegicus [4]) | Activity (Rattus norvegicus [5]) | Activity (Rattus norvegicus [6]) | Activity (Rattus norvegicus [7]) | further results
[O-][n+]1nc2c(I)cnn2c2cc(NCc3ccc(Cl)cc3)ccc21 | 2.44 nM | > 80% | – | – | – | – | – | – | –
Cc1cnn2c1nnc1ccc(NCc3ccccc3)cc12 | 2.78 nM | > 80% | – | – | – | – | – | – | –
Cc1cnn2c1n[n+]([O-])c1ccc(Cl)cc12 | 400 nM | > 80% | – | – | – | – | – | – | –
O=C(OCc1cccs1)c1cnn2c1n[n+]([O-])c1ccc(Cl)cc12 | 6.8 nM | – | 32.8 g | 59.3 g | 60.9 g | 57.8 g | 35.2 g | 33.6 g | –
COc1ccccc1COc1ccc2c(c1)n1ncc(C)c1n[n+]2[O-] | 3.02 nM | > 80% | – | – | – | – | – | – | –
CN(Cc1ccccc1)c1ccc2c(c1)n1ncc(I)c1n[n+]2[O-] | 1.02 nM | > 80% | 28.5 g | 61.7 g | 60.8 g | 62.8 g | 26.5 g | 29.2 g | Time (Mus musculus [8]): 11.1 s; Activity (Mus musculus [9]): Active; Time (Mus musculus [10]): 10.4 s; Time (Mus musculus [11]): 18.3 s; Time (Mus musculus [12]): 16.8 s; Time (Mus musculus [13]): 10.1 s; Time (Mus musculus [14]): 17.9 s; Time (Mus musculus [15]): 17.3 s; Activity (Mus musculus [16]): 10%; Activity (Mus musculus [17]): inactive; Time (Mus musculus [18]): 11.8 s
CN1C(=O)CN=C(c2ccccc2)c2cc(Cl)ccc21 | – | – | – | – | – | – | – | – | Activity (Mus musculus [19]): inactive; Activity (Mus musculus [20]): Active
CC(COc1ccc2c(c1)n1ncc(I)c1n[n+]2[O-])c1ccccc1 (racemic) | – | > 80% | 39 g | 58.8 g | 59.2 g | 61.7 g | 40.8 g | 43.4 g | Activity (Mus musculus [9]): Active; Activity (Rattus norvegicus [21]): 43.5 g; Activity (Rattus norvegicus [22]): 42.5 g; Time (Mus musculus [23]): 17.8 s; Activity (Mus musculus [17]): inactive; Time (Mus musculus [24]): 17.5 s; Time (Mus musculus [25]): 17.7 s; Activity (Mus musculus [26]): 0%; Time (Mus musculus [27]): 16.4 s; Activity (Rattus norvegicus [28]): 37.2 g; Time (Mus musculus [29]): 17.2 s; Time (Mus musculus [30]): 18.1 s; Time (Mus musculus [31]): 18.2 s; Activity (Rattus norvegicus [32]): 57.9 g; Time (Mus musculus [33]): 16.8 s; Activity (Rattus norvegicus [34]): 59.8 g; Activity (Rattus norvegicus [35]): 63.5 g
